Measurements published in ChEMBL document CHEMBL4138193, “Novel indole and triazole based hybrid molecules exhibit potent anti-adipogenic and antidyslipidemic activity by activating Wnt3a/β-catenin pathway” (Eur J Med Chem, 2018).
The source made the active and inactive calls. The rule behind the calls is not given here.

Experiments:
[1] = organism: Mus musculus; assay: Activation of Wnt3a/beta-catenin in mouse 3T3L1 cells assessed as induction of TCF1 expression at 20 uM after 16 to 24 hrs in presence of beta-catenin/TCF complex inhibitor FH353 by Western blot analysis; format: cell-based
Procedure, shortened: (§1)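 Confluent 3T3-L1 cells given differentiation media (IBMX/insulin/dexamethasone) with 20 µM compound, with or without the β-catenin/TCF inhibitor FH353 (10 µM). Proteins isolated at 16 and 24 h and Western blotted after SDS-PAGE and nitrocellulose transfer. Blocking in 5% milk/TBS-T, primary antibody overnight at 4 °C, chemiluminescent detection, β-actin control, three independent experiments.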

[2] = test system: Syrian golden hamster; assay: Anti-dyslipidemic activity in high fat diet-induced dyslipidemia Syrian Golden hamster model assessed as reduction in serum total cholesterol levels at 100 mg/kg, po administered for 1 week followed by overnight fasting post last dose by clinical bio-analyzer analysis; format: functional, organism-based; settings: Mesocricetus auratus
Procedure, shortened: (§2)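 Male Syrian Golden hamsters (8-10 weeks, 100-120 g), 4 per group, given 45% kCal high fat diet for 4 days, then HFD plus oral dosing in 0.5% w/v NaCMC for one week. After an overnight fast, blood was taken from the retro-orbital plexus under anesthesia and serum was analysed on a clinical bio-analyzer. Mean ± SEM; one-way ANOVA with Bonferroni post-test.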

[3] = test system: Syrian golden hamster; assay: Anti-atherosclerotic activity in high fat diet-induced dyslipidemia Syrian Golden hamster model assessed as reduction in atherogenic index by measuring serum triglycerides to HDL ratio at 100 mg/kg, po administered for 1 week followed by overnight fasting post last dose by clinical bio-analyzer analysis; format: functional, organism-based; settings: Mesocricetus auratus
Procedure, shortened: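 Male Syrian golden hamsters (8–10 wk, 100–120 g), 4 per group, given 45% kcal HFD for 4 days, then 100 mg/kg p.o. in 0.5% NaCMC daily for one week alongside HFD. Blood taken from retro-orbital plexus after overnight fast. TG, HDL, LDL, ALT, AST measured on a clinical bio-analyzer and NEFA by kit. Mean ± SEM, one-way ANOVA with Bonferroni.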

[4] = organism: Mus musculus; assay: Activation of Wnt3a/beta-catenin in mouse 3T3L1 cells assessed as induction of LEF1 expression at 20 uM after 16 to 24 hrs by Western blot analysis; format: cell-based
[5] = test system: Syrian golden hamster; assay: Induction of reverse cholestrol transport in high fat diet-induced dyslipidemia Syrian Golden hamster model assessed as decrease in NPCL1 mRNA expression in liver at 100 mg/kg, po administered for 1 week by qRT-PCR analysis; format: functional, organism-based; settings: Mesocricetus auratus
[6] = test system: Syrian golden hamster; assay: Induction of reverse cholestrol transport in high fat diet-induced dyslipidemia Syrian Golden hamster model assessed as increase in ABCG8 mRNA expression in eWAT at 100 mg/kg, po administered for 1 week by qRT-PCR analysis; format: functional, organism-based; settings: Mesocricetus auratus
[7] = test system: 3T3-L1; assay: Anti-adipogenic activity in mouse 3T3L1 cells assessed as inhibition of adipogenesis after 20 mins by Oil Red O staining based assay; format: functional, cell-based; settings: 3T3-L1, 20 min
Procedure, shortened: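 3T3-L1 preadipocytes differentiated with compound at 0.1, 1, 3, 10, 30, 100 and 300 µM. Oil red O absorbance read at 492 nm, concentrations log-transformed and fitted by non-linear regression to give IC50. Two to three independent experiments, mean ± SEM.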

[8] = organism: Mus musculus; assay: Activation of Wnt3a/beta-catenin in mouse 3T3L1 cells assessed as down-regulation of C/EBPalpha expression at 20 uM after 2 to 6 days in presence of FH353 by Western blot analysis; format: cell-based
[9] = test system: 3T3-L1; assay: Upregulation of wnt3a mRNA expression in mouse 3T3L1 cells at 20 uM by qRT-PCR analysis; format: functional, cell-based
Procedure, shortened: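 3T3-L1 cells induced with MDI differentiation medium with or without 20 µM. RNA isolated with TRIzol and 500 ng reverse-transcribed to cDNA for real-time PCR. n=3 with triplicates, mean ± SD; one-way ANOVA with Bonferroni post-test.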

[10] = organism: Mus musculus; assay: Activation of Wnt3a/beta-catenin in mouse 3T3L1 cells assessed as increase in SIRT1 mRNA expression at 20 uM by qRT-PCR analysis; format: cell-based
Procedure, shortened: (§3)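 3T3-L1 cells differentiated with IBMX/dexamethasone/insulin media with or without 20 µM compound over the differentiation period. RNA extracted with TRIZOL, 500 ng reverse-transcribed to cDNA, then quantitative real-time PCR. Three independent experiments run in triplicate, mean ± SD, one-way ANOVA with Bonferroni posttest.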

[11] = test system: Syrian golden hamster; assay: Induction of reverse cholestrol transport in high fat diet-induced dyslipidemia Syrian Golden hamster model assessed as increase in LCAT mRNA expression in liver at 100 mg/kg, po administered for 1 week by qRT-PCR analysis; format: functional, organism-based; settings: Mesocricetus auratus
[12] = organism: Mus musculus; assay: Activation of Wnt3a/beta-catenin in mouse 3T3L1 cells assessed as down-regulation of C/EBPalpha mRNA expression at 20 uM by qRT-PCR analysis; format: cell-based; procedure, shortened: as §3
[13] = test system: 3T3-L1; assay: Upregulation of wnt3a protein expression in mouse 3T3L1 cells at 20 uM after 16 to 24 hrs by Western blot analysis; format: functional, cell-based
Procedure, shortened: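 3T3-L1 cells given MDI with or without 20 µM; protein harvested at 16 and 24 hr. Lysates in ice-cold buffer with protease and phosphatase inhibitors were BCA-quantified, run on 8–12% SDS-PAGE, transferred to nitrocellulose and probed overnight at 4 °C. Detection by chemiluminescence, normalized to β-actin; three independent experiments.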

[14] = test system: C3H 10T1/2; assay: Anti-adipogenic activity in mouse C3H10T1/2 cells assessed as reduction in lipid accumulation at early differentiation stage at 20 uM measured up to 3 days by Oil Red O absorbance method; format: functional, cell-based
Procedure, shortened: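 3T3-L1 or C3H10T1/2 cells given 20 µM compound with differentiation media for different time periods. Oil red O stain extracted from accumulated lipid with isopropanol and absorbance read at 492 nm. n=3, mean ± SD, Student t test against MDI+ group.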

[15] = organism: Mus musculus; assay: Activation of Wnt3a/beta-catenin in mouse 3T3L1 cells assessed as down-regulation of CDK2 expression at 20 uM after 16 to 24 hrs by Western blot analysis; format: cell-based
Procedure, shortened: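 3T3-L1 cells given MDI differentiation media (0.5 mM IBMX, 5 µg/ml insulin, 250 nM dexamethasone) with or without 20 µM compound. Proteins isolated at 16 and 24 h and probed by Western blot for CDK2, CDK4, CDK6, cyclin D1 and D3. Densitometry normalized to actin, n=3, mean ± SD, Student t test.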

[16] = test system: 3T3-L1; assay: Cell cycle arrest in mouse 3T3L1 cells assessed as reduction in accumulation at S phase at 10 to 20 uM after 24 hrs by propidium iodide-staining based flow cytometry; format: functional
Procedure, shortened: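 Confluent 3T3-L1 preadipocytes given differentiation medium (0.5 mM IBMX, 5 µg/ml insulin, 250 nM dexamethasone) with 10 or 20 µM for 16 and 24 hr. Cells trypsinized, fixed in ice-cold 70% ethanol for 2 hr, stained with propidium iodide (40 µg/ml in RNase A buffer, 30 min, room temperature). Flow cytometry gave the fractions in G1, S and G2/M; three independent experiments.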

[17] = test system: Syrian golden hamster; assay: Anti-dyslipidemic activity in high fat diet-induced dyslipidemia Syrian Golden hamster model assessed as reduction in serum triglycerides levels at 100 mg/kg, po administered for 1 week followed by overnight fasting post last dose by clinical bio-analyzer analysis; format: functional, organism-based; settings: Mesocricetus auratus; procedure, shortened: as §2
[18] = organism: Mus musculus; assay: Activation of Wnt3a/beta-catenin in mouse 3T3L1 cells assessed as down-regulation of CDK4 expression at 20 uM after 16 to 24 hrs in presence of FH353 by Western blot analysis; format: cell-based; procedure, shortened: as §1

Question: `Cc1ccc(S(=O)(=O)N(Cc2cn(Cc3cccc(F)c3F)nn2)Cc2cn(S(=O)(=O)c3ccc(C)cc3)c3ccccc23)cc1` was tested. Which Activity [1] did it give?
Answer: Its Activity is “inactive”.

Question: What about the Activity [2] of the same compound?
Answer: The Activity was “Active”.

Question: And the Activity [3]?
Answer: Its Activity is “Active”.

Question: What about the Activity [4] of the same compound?
Answer: The Activity was “Active”.

Question: What about the Activity [5] of the same compound?
Answer: Its Activity is “Active”.

Question: What about the Activity [6] of the same compound?
Answer: Its Activity is “Active”.

Question: What about the IC50 [7] of the same compound?
Answer: Its IC50 is 1700 nM.

Question: And the Activity [8]?
Answer: Its Activity is “inactive”.

Question: What about the Activity [9] of the same compound?
Answer: Its Activity is “Active”.

Question: And the Activity [10]?
Answer: The Activity was “Active”.

Question: What about the Activity [11] of the same compound?
Answer: The Activity was “Active”.

Question: And the Activity [12]?
Answer: The Activity was “Active”.

Question: And the Activity [13]?
Answer: Its Activity is “Active”.

Question: What about the Activity [14] of the same compound?
Answer: Its Activity is “Active”.

Question: And the Activity [15]?
Answer: Its Activity is “Active”.

Question: And the Activity [16]?
Answer: Its Activity is “inactive”.

Question: And the Activity [17]?
Answer: The Activity was “Active”.

Question: And the Activity [18]?
Answer: Its Activity is “inactive”.
